Assay results as given in ChEMBL document CHEMBL4689842, “EUbOPEN Chemogenomics Library wave 1” (2021).
Several values for one entry are separate records, joined by “and”; a condition that tells them apart may be missing. Equal values may be shown once.

Tested on: HEK-293T
Assay: Multiplex assay against HEK293T;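 on Population Tubulin-Different-Phenotype (%): share of the cells with healthy nuclei that show this phenotype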
Assay type: toxicity, cell-based
Settings: human, 10 µM, compound concentration 10 uM
Procedure, shortened: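 Cells stained live at seeding with Hoechst33342, BioTracker Green Microtubule Cytoskeleton Dye, MitoTracker Red and Annexin V Alexa Fluor 680 were imaged on a CQ1 microscope at 37°C and 5% CO2 after compound addition. Their classification by CellPathfinder machine-learning gating ran from Hoechst high-intensity objects versus normal cells, to healthy, pyknosed or fragmented nuclei among normal cells, to mitotic or apoptotic among pyknosed cells. Tubulin, mitochondrial-mass and membrane-permeability phenotypes are per cents of healthy-nucleus cells.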

## O=C(NCCN1CCOCC1)c1ccc2c(c1)C(=O)c1ccc(Nc3ccc(F)c(NC(=O)c4ccccc4)c3)cc1CC2 [FS-694]
12 h, replicate 1
  Population Apoptotic (%): 34%
  Population Fragmented Nuclei (%): 35% and 16%
  Population Healthy Nuclei (%): 29% and 54%
  Population Membrane Permeable-Phenotype (%): 32% and 21%
  Population Mitochondria Different-Phenotype (%): 12% and 9%
  Population Mitotic Cells (%): 65%
  Population Normal (%): 41% and 85%
  Population Pyknosed Nuclei (%): 35% and 29%
  Population Tubulin-Different-Phenotype (%): 30% and 33%
  Total Cell Count: 1239 and 557
12 h, replicate 2
  Population Apoptotic (%): 28% and 16%
  Population Fragmented Nuclei (%): 3% and 4%
  Population Healthy Nuclei (%): 69% and 85%
  Population Membrane Permeable-Phenotype (%): 15% and 11%
  Population Mitochondria Different-Phenotype (%): 47% and 23%
  Population Mitotic Cells (%): 71% and 83%
  Population Normal (%): 76% and 96%
  Population Pyknosed Nuclei (%): 26% and 9%
  Population Tubulin-Different-Phenotype (%): 97% and 66%
  Total Cell Count: 1142 and 1356
24 h, replicate 1
  Population Apoptotic (%): 48% and 24%
  Population Membrane Permeable-Phenotype (%): 31% and 22%
  Population Mitochondria Different-Phenotype (%): 14% and 8%
  Population Mitotic Cells (%): 51% and 75%
  Population Normal (%): 43% and 89%
  Population Pyknosed Nuclei (%): 34% and 16%
  Population Tubulin-Different-Phenotype (%): 18% and 51%
  Total Cell Count: 1331 and 564
24 h, replicate 2
  Population Fragmented Nuclei (%): 5%
  Population Healthy Nuclei (%): 85% and 58%
  Population Mitotic Cells (%): 90% and 60%
  Population Normal (%): 95% and 69%
  Population Tubulin-Different-Phenotype (%): 70% and 96%
  Total Cell Count: 1983 and 1283
